From paper PMC10664564 (Chemical Science, 2023)

Experiments:
SQS = target: T1, SQS (Homo sapiens, UniProt P37268); assay: Western blot of SQS protein levels in HeLa cells; type: cell-based; conditions: 18 h, 10 μM
T1 sequence (P37268 1-417): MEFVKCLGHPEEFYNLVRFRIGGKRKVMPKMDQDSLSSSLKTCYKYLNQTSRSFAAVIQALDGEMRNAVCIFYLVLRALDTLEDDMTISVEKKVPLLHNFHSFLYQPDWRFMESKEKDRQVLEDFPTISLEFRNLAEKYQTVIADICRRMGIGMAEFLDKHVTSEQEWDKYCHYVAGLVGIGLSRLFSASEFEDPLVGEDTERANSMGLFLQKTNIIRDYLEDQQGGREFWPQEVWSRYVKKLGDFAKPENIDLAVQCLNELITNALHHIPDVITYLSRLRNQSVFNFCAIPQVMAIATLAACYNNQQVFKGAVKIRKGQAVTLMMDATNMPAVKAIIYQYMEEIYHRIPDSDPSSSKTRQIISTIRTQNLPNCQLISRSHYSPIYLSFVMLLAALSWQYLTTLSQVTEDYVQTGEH
Summary of the method: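 HeLa cells were exposed to test compound, usually for 18 h, and SQS was detected by western blot (n = 2–4). DC50 and Dmax came from an 18 h dose–response (n = 4, mean ± SEM). A time course used 10 μM. Inhibitor arms were pre-incubated 2 h with MG132 (20 μM), chloroquine (20 μM) or MLN4924 (5 μM). A turnover arm used cycloheximide at 100 μg mL−1.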

[1] = phase II and III clinical trials, development stopped; cited from earlier work
HeLa cells = assay: Cell viability assay ± MBCD; type: cell-based, human; conditions: 72 h
Summary of the method: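 HeLa cells grown 72 h in FBS-containing medium with methyl β-cyclodextrin at 3 mM (a concentration set as non-toxic for HeLa), treated with a range of test compound concentrations; viability read; n = 3, mean ± SD of one biological replicate shown.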

Recombinant SQS (31-370) = target: T2, Recombinant SQS (31-370) (Homo sapiens, UniProt P37268); assay: In vitro SQS activity assay; type: biochemical; conditions: compound at 1 μM, positive control
T2 sequence (P37268 31-370): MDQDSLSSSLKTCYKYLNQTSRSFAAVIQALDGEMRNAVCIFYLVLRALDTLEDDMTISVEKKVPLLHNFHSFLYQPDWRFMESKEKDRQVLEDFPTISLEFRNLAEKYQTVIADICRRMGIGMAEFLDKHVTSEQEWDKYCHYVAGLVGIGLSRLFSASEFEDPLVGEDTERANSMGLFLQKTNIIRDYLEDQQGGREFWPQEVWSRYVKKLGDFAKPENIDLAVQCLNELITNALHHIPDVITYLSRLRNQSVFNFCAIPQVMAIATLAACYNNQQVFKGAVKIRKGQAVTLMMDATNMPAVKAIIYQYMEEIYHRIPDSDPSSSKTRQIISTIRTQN

## CCNCCN(CC)c1nc(Nc2ccc3ncoc3c2)nc(N[C@@H](C)C2CCCCC2)n1 [LS-102]
SQS
  SQS levels, tool compound alone: marked accumulation of SQS

## COc1cccc([C@H]2O[C@H](CC(=O)N3CCC(CC(=O)O)CC3)C(=O)N(CC(C)(C)COC(C)=O)c3ccc(Cl)cc32)c1OC [TAK-475, lapaquistat acetate]
[1]
  clinical safety finding: hepatotoxicity accompanied by elevated bilirubin levels

## C=C(CC[C@]12O[C@H](C(=O)O)[C@@](O)(C(=O)O)[C@](C(=O)O)(O1)[C@H](OC(=O)/C=C/[C@@H](C)C[C@@H](C)CC)[C@H]2O)[C@@H](OC(C)=O)[C@H](C)Cc1ccccc1 [ZAA, zaragozic acid A]
HeLa cells; MBCD 3 mM, 5 and 10 μM
  cell viability under cholesterol depletion: completely abolish cell viability
HeLa cells; standard conditions (DMEM 10% FBS)
  cell viability: neither ZAA nor KY02111 adversely affected cell viability
Recombinant SQS (31-370)
  inhibition of SQS activity: completety inhibited the reaction
